Measured values from ChEMBL document CHEMBL1126061, “Cyclic RGD peptide analogues as antiplatelet antithrombotics” (J Med Chem, 1992).
*1 amine or outer side, *2 acyl side, *3 side chain or, on linkers, in order; H or OH if unused. Where a SMILES comes first, the peptide text is derived from it. Bridges are numbered along the chain shown (N, C = ends). [ ]: non-standard residue; d: D form. Cys(O)(CH2CO) = O=C([C@H](C[S+]([O-])CC(=O)[*:3])N[*:1])[*:2]

Target: T1, Integrin alpha-IIb/beta-3 (Homo sapiens, UniProt P05106+P08514)
T1 sequence (P05106 27-788 limits assumed): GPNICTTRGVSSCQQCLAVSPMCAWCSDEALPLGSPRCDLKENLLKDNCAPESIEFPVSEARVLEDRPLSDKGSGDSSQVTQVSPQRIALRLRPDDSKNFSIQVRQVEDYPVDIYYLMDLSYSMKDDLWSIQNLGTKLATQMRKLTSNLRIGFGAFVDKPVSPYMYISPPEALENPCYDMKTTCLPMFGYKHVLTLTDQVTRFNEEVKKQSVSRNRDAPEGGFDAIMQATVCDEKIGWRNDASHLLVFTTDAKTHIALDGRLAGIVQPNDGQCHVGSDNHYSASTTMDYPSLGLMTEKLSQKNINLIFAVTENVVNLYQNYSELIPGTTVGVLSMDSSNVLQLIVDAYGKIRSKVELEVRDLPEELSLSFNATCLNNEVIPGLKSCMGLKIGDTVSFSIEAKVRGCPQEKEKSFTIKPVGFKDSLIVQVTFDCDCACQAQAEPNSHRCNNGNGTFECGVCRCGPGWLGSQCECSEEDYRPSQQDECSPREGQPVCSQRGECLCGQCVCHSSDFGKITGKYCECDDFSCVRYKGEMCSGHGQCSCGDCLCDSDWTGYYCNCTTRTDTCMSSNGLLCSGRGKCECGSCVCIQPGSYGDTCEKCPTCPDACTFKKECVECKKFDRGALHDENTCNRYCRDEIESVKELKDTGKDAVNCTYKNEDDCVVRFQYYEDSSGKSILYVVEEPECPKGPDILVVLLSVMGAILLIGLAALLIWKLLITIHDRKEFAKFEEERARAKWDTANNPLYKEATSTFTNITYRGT
T1 sequence (P08514 32-887 limits assumed): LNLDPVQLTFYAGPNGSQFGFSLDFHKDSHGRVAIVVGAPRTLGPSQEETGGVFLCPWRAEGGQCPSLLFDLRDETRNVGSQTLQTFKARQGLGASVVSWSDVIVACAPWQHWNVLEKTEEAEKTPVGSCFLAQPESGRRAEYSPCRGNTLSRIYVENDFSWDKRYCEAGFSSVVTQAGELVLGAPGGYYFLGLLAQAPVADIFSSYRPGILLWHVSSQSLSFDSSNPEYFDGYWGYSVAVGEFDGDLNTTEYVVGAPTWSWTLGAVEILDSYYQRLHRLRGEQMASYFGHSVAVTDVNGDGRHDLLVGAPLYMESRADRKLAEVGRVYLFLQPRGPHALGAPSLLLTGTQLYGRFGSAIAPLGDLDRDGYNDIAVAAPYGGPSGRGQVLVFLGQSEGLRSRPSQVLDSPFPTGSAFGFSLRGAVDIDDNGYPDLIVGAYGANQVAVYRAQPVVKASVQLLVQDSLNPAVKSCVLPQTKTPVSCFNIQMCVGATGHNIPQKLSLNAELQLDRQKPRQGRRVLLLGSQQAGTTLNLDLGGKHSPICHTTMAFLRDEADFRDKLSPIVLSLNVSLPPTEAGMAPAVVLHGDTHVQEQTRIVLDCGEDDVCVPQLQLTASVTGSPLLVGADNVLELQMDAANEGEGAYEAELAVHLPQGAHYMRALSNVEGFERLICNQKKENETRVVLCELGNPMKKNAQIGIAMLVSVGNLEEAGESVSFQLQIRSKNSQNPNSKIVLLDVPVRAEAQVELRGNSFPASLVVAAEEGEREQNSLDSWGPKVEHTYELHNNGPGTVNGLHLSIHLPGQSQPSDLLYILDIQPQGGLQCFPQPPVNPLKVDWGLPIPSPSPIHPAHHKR
T1 sequence (P08514 891-1039 limits assumed): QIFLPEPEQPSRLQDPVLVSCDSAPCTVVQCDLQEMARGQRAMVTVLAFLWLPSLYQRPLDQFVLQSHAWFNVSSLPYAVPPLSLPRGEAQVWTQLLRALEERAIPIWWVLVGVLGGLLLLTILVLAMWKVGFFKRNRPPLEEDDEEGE
Test: Inhibition of Fibrinogen binding to Fibrinogen receptor
Assay type: protein-complex assay
How it was run: (§1)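 Solid-phase ELISA: human fibrinogen (10 µg/mL) coated, BSA-blocked; samples plus purified human platelet GPIIbIIIa (40 µg/mL) incubated 1 h at room temperature. Bound receptor detected with anti-GPIIbIIIa antibody AP3 (1 µg/mL, 1 h), then goat anti-mouse HRP (1 h); OPD/H2O2 at pH 5, stopped with H2SO4, absorbance 492-405 nm. IC50 from four-parameter fit; n ≥ 3.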

Compared with `N=C(N)NCCC[C@@H]1NC(=O)[C@H](CCCCN)NC(=O)C[S+]([O-])C[C@@H](C(=O)O)NC(=O)[C@H](CC(=O)O)NC(=O)CNC1=O` (some centres not stated) (KRGD[Cys(O)(CH2CO)]-OH; lactam N-5), `CC(C)[C@@H]1NC(=O)C[S+]([O-])C[C@@H](C(=O)O)NC(=O)[C@H](CC(=O)O)NC(=O)CNC(=O)[C@H](CCCNC(=N)N)NC1=O` (some centres not stated) (VRGD[Cys(O)(CH2CO)]-OH; lactam N-5) is 3.1-fold lower in IC50: 14 nM for the first, 4.5 nM for the second.

Target: T1, Integrin alpha-IIb/beta-3
Test: The compound was tested for the inhibition of fibrinogen receptor
Assay type: protein-complex assay
How it was run: as §1

Going from `N=C(N)NCCC[C@@H]1NC(=O)[C@H](CCCCN)NC(=O)C[S+]([O-])C[C@@H](C(=O)O)NC(=O)[C@H](CC(=O)O)NC(=O)CNC1=O` (some centres not stated) (KRGD[Cys(O)(CH2CO)]-OH; lactam N-5) to `N=C(N)NCCC[C@@H]1NC(=O)[C@@H](CCCCN)NC(=O)CSC[C@@H](C(=O)O)NC(=O)[C@H](CC(=O)O)NC(=O)CNC1=O`, the IC50 rises from 2.6 nM to 20 nM (7.7-fold).

First: CC(C)[C@@H]1NC(=O)C[S+]([O-])C[C@@H](C(=O)O)NC(=O)[C@H](CC(=O)O)NC(=O)CNC(=O)[C@H](CCCNC(=N)N)NC1=O (some centres not stated) (VRGD[Cys(O)(CH2CO)]-OH; lactam N-5)
Second: N=C(N)NCCC[C@@H]1NC(=O)CNC(=O)C[S+]([O-])C[C@@H](C(=O)O)NC(=O)[C@H](CC(=O)O)NC(=O)CNC1=O (stereo in doubt; 66A)
The IC50 of the first is 2.1-fold higher: 2.9 nM for the first, 1.4 nM for the second.

First: N=C(N)NCCC[C@@H]1NC(=O)[C@H](Cc2ccc(O)cc2)NC(=O)C[S+]([O-])C[C@@H](C(N)=O)NC(=O)[C@H](CC(=O)O)NC(=O)CNC1=O (some centres not stated) (YRGD[Cys(O)(CH2CO)]-NH2; lactam N-5)
Second: N=C(N)NCCC[C@@H]1NC(=O)[C@@H](Cc2ccc(O)cc2)NC(=O)C[S+]([O-])C[C@@H](C(=O)O)NC(=O)[C@H](CC(=O)O)NC(=O)CNC1=O (stereo in doubt; 69A)
The IC50 of the first is 1.6-fold lower: 4.5 nM for the first, 7.3 nM for the second. The first is the more potent here.

Going from `N=C(N)NCCC[C@@H]1NC(=O)[C@@H](Cc2ccc(O)cc2)NC(=O)CS(=O)(=O)C[C@@H](C(=O)O)NC(=O)[C@H](CC(=O)O)NC(=O)CNC1=O` to `N=C(N)NCCC[C@@H]1NC(=O)[C@@H](Cc2ccc(O)cc2)NC(=O)CSC[C@@H](C(=O)O)NC(=O)[C@H](CC(=O)O)NC(=O)CNC1=O` ({CH2CO}-[dY]RGDC-OH; thioether N-5), the IC50 rises from 2.1 nM to 20 nM (9.5-fold). The first is the more potent here.

Going from `N=C(N)NCCC[C@@H]1NC(=O)CSC[C@@H](C(=O)O)NC(=O)[C@H](CC(=O)O)NC(=O)CNC1=O` ({CH2CO}-RGDC-OH; thioether N-4) to `N=C(N)NCCC[C@@H]1NC(=O)[C@@H](CC(=O)O)NC(=O)CSC[C@@H](C(=O)O)NC(=O)[C@H](CC(=O)O)NC(=O)CNC1=O`, the IC50 rises from 132 nM to 500 nM (3.8-fold).

`N=C(N)NCCC[C@@H]1NC(=O)CNC(=O)C(c2cccc(C(F)(F)F)c2)SC[C@@H](C(=O)O)NC(=O)[C@H](CC(=O)O)NC(=O)CNC1=O` (stereo in doubt; 24B) and `N=C(N)NCCC[C@@H]1NC(=O)CNC(=O)C(c2cccc3ccccc23)SC[C@@H](C(=O)O)NC(=O)[C@H](CC(=O)O)NC(=O)CNC1=O` (stereo in doubt; 17A) are within 1.5-fold of each other in IC50: 5.7 nM for the first, 5.3 nM for the second.

First: N=C(N)NCCC[C@@H]1NC(=O)CNC(=O)C[S+]([O-])C[C@@H](C(=O)O)NC(=O)[C@H](CC(=O)O)NC(=O)CNC1=O (stereo in doubt; 66B)
Second: N=C(N)NCCC[C@@H]1NC(=O)[C@H]2CCCN2C(=O)CSC[C@@H](C(=O)O)NC(=O)[C@H](CC(=O)O)NC(=O)CNC1=O ({CH2CO}-[dP]RGDC-OH; thioether N-5)
The IC50 of the first is 2.2-fold higher: 25 nM for the first, 11.4 nM for the second. The second is the more potent here.

Compared with `N=C(N)NCCC[C@@H]1NC(=O)[C@@H](Cc2ccccc2)NC(=O)CSC[C@@H](C(=O)O)NC(=O)[C@H](CC(=O)O)NC(=O)CNC1=O`, `N=C(N)NCCC[C@@H]1NC(=O)[C@H](Cc2ccc(O)cc2)NC(=O)CSC[C@@H](C(N)=O)NC(=O)[C@H](CC(=O)O)NC(=O)CNC1=O` ({CH2CO}-YRGDC-NH2; thioether N-5) is 14-fold lower in IC50: 35 nM for the first, 2.5 nM for the second.

Going from `CC[C@@H](C)[C@H]1NC(=O)CSC[C@@H](C(=O)O)NC(=O)[C@H](CC(=O)O)NC(=O)CNC(=O)[C@H](CCCN=C(N)N)NC1=O` to `CC[C@H](C)[C@@H]1NC(=O)CSC[C@@H](C(=O)O)NC(=O)[C@H](CC(=O)O)NC(=O)CNC(=O)[C@H](CCCN=C(N)N)NC1=O`, the IC50 falls from 18 nM to 6 nM (3-fold).

First: N=C(N)NCCC[C@@H]1NC(=O)[C@H](CCC(=O)O)NC(=O)CSC[C@@H](C(=O)O)NC(=O)[C@H](CC(=O)O)NC(=O)CNC1=O
Second: CC(C)C[C@H](NC(=O)[C@H](CC(=O)O)NC(=O)CNC(=O)[C@H](CCCN=C(N)N)NC(=O)CN)C(=O)O (H-GRGDL-OH)
The IC50 of the first is 33-fold lower: 15 nM for the first, 500 nM for the second.
